Bioassay records (PubChem)
FGF22 binding-1 – binders of recombinant human FGF22 by thermal shift; Q9HCT0; SYPRO orange fluorescence; percent of sucrose octasulfate shift, DMSO zero; activity (Tm shift, normalised), % at 9.99 µM; actives 1.5% (n = 340,000);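 active = mean Tm shift, scaled 0 neutral to 100 positive control, at about 1.3% or above, every replicate too, limit read from the data; inconclusive = no clear call, values can overlap the other calls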
DENV2 CPE – protects cells from dengue virus 2 cytopathic effect | DENV2-infected cells, cytopathic effect rescue, plate reader | CPE inhibition, % at 9.99 µM | actives 1.7% (n = 350,000) | AID 651640; in the data active = CPE inhibition above about 20%, passing the limit was not always enough; inconclusive = no clear call, values can overlap the other calls; tested in BHK-21 cells;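 also: 0% = median of neutral control wells and 100% = median of positive control wells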
PglD inh – PglD (C. jejuni) enzyme inhibition; actives 0.098% (n = 360,000); inhibition, % at 12.5 µM; purified PglD enzyme, DTNB colorimetric CoA detection; AID 602405; in the data active = inhibition above about 16%, passing the limit was not always enough; inconclusive = no clear call, values can overlap the other calls
Statin myotox sup – protects C2C12 myotubes from simvastatin toxicity; ATP luminescence, 48 h; scaled: DMSO 0, geranylgeraniol control 100; AID 602340; actives 0.78% (n = 330,000); rescue of ATP level, % at 7.49 µM;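 active = mean ATP rescue above about 67%, or every replicate alone reaching that limit, limit read from the data, passing the limit was not always enough; inconclusive = no clear call, values can overlap the other calls; inactive = mean under the limit and some replicate under it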;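 also: myotubes were challenged with 10 µM simvastatin during compound exposure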
E-selectin induc – E-selectin induction on HUVECs; AID 686992; actives 0.37% (n = 260,000); activation, % at 7.58 µM; P16581; HUVEC E-selectin immunofluorescence imaging; normalized: neutral wells 0, TNF-alpha wells 100;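 active = mean E-selectin-positive cell signal at least 10% of the positive control, reached in at least 60% of replicates, without over 20% cell loss; inconclusive = no rule given, readout overlaps actives, possibly toxicity-flagged; inactive = the rest, including those meeting only one limit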
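Read-out basis: % PE-positive cells; Test system: HUVEC primary endothelial cells; Technique: immunofluorescence imaging; Dosing: single-point compound dose.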
Xi reactivation – activators of X-chromosome reactivation in mouse fibroblasts; actives 0.055% (n = 360,000); activation, % at 7.58 µM; XiGFP mouse fibroblasts, % GFP-positive cells imaging, 3 d; cells co-treated with 5-aza-dC sensitizer; scaled so ellipticine positive control = 100%;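 active = mean normalized replicate activation at least 10% and every replicate at or above 10%; inconclusive = only one of the two criteria met; inactive = mean below 10% and not all replicates reach 10%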;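 also: 0% = median of on-plate neutral control wells and 100% = ellipticine 6 µM median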
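Assay system: SV40-immortalized XiGFP fibroblast cells, line 68-5-11; buffer or medium: DMEM plus 5-aza-dC sensitizer; compound: one concentration, pinned; timing: compounds 3 days, fix/stain 15 min at room temperature; benchmarks: positive control ellipticine, 6 µM final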
FGF22 binding-2 – FGF22 (human) binding in thermal shift; shares compounds with FGF22 binding-1; recombinant FGF22 thermal shift, SYPRO orange fluorescence; thermal shift activity, °C (ΔTm) at 38 µM; actives 2% (n = 1,000);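 active = fitted rise in melting shift crosses a set limit at or below the top valid dose tested; inconclusive = flat fit at mid-level activity, or a poor quality fit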
TSA no protein – shows thermal shift signal without protein, FGF22 counter-screen. AC50, µM (titrated, usually from 38 µM). actives 2% (n = 1,000). compound-only SYPRO orange thermal shift counter-screen, no protein. shares compounds with FGF22 binding-1;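 active = rising signal whose fitted curve reaches the 0.54 level within the top valid dose, showing a melting point, actives reach about 13 µM in these data; inactive = the rest, including activity in the opposite direction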; also: value is where the raw curve crosses a fixed level and not half-maximal
An asterisk follows results filed as active; i = inactive; ? = inconclusive; . = no result shown; ! = not active in a repeat; [ ] = another dose, or the depositor's remark. Rows were chosen to be rich in hits. Some 3.3% of all compounds tested hit in one or more screens of this group.

SMILES	FGF22 binding-1	DENV2 CPE	PglD inh	Statin myotox sup	E-selectin induc	Xi reactivation	FGF22 binding-2	TSA no protein
c1ccc(-c2nnc(CN3CCC4(CC3)OCCO4)o2)cc1	.	.	-5	5	.	.	.	.
COc1cccc(-c2ccc3c(c2)[C@@H]2[C@@H](CCN2C(=O)c2ccc4c(c2)OCO4)[C@H](CO)N3C)c1	-1	-21	4	25	0	0	.	.
C/C(CC(=O)Nc1cccc(Cl)c1Cl)=N\NC(=O)C(=O)NC1CCCCC1	28*	3	-2	-1	0	0	0.051	i
O=C(N[C@@H]1CC[C@H](CC(=O)N2CCN(c3ccccc3)CC2)O[C@@H]1CO)c1ccccc1	1.9*	1	1	-7	0	-1	-0.057[42 µM]	i
O=C(NCC[C@H]1CC[C@@H](NC(=O)C2CCOCC2)[C@@H](CO)O1)Nc1ccc(Cl)cc1	1.6*!	-1	5	-8	0	0	0.33[42 µM]	i
CCCCc1nc2cc(C(=O)NCc3nccn3CC)ccc2o1	0	?	-4	-3	.	0	.	.
CC(=O)Nc1ccc(/C(C)=N/Nc2nc(Nc3ccccc3)nc(N3CCOCC3)n2)cc1	1.6*	.	.	.	.	0	0.029	i
CCOC(=O)CNC(=S)N(Cc1ccccc1F)C1CCCCC1	42	3	-1	0	0	0	.	.
O=C1c2oc3ccccc3c(=O)c2C(c2cccc(O)c2)N1CCCN1CCOCC1 (stereo not given)	0	6	-4	-2	1	0	.	.
COc1ccc(NC(=O)N(C)C[C@H]2OCCCC[C@H](C)Oc3ccc(NC(=O)CCC(F)(F)F)cc3C(=O)N([C@@H](C)CO)C[C@@H]2C)cc1	0	-6	-2	24	0	0	.	.
C[C@H]1CCCCO[C@H](CN(C)Cc2ccncc2)[C@@H](C)CN([C@@H](C)CO)C(=O)c2cc(NC(=O)c3ccncc3)ccc2O1	1.2*	2	6	.	0	0	0.044	i
CC(C)(C)[S@](=O)N1Cc2cc(C(=O)N[C@@H]3CCN(Cc4ccccc4)C3)nc(-c3cccc(-c4cccnc4)c3)c2[C@@H]1CCO	2.1*	-3	1	5	0	0	-0.1[42 µM]	i
O=[N+]([O-])c1cccc(S(=O)(=O)Nc2ccc(-c3ccc(N4CCCC4)nn3)cc2)c1	1.6*	5	-3	0	0	0	-0.071	i
O=C(Nc1ccsc1C(=O)O)c1cccc(C(F)(F)F)c1	1.5*	19	.	.	0	0	0.19	i
O=C(C[C@@H]1CC[C@@H](NC(=O)NC2CCCCC2)[C@@H](CO)O1)NCc1ccc(Cl)cc1	0	?	1	1	0	-1	.	.
COc1ccc(-c2ccc([C@@H]3[C@@H](CO)N4CCCCN(C(=O)c5ccc(F)cc5)C[C@@H]34)cc2)cc1	34*	-5	16	.	-1	0	0.089[42 µM]	9µM*
Cc1ccc(S(=O)(=O)N[C@H]2CC[C@H](CCNC(=O)C3CCOCC3)O[C@H]2CO)cc1	2.0*	8	5	-1	0	0	0.44[42 µM]	i
O=[N+]([O-])c1cccc(S(=O)(=O)Nc2ccc(-c3ccc(N4CCOCC4)nn3)cc2)c1	2.5*	5	10	-5	0	0	-0.022	i
COc1ccccc1C(=O)N1C[C@H]2[C@@H](c3ccccc31)[C@H](CO)N2C(=O)C1CCCCC1	1.7*	-6	-1	1	-1	0	0.02	i
C[C@H]1CN([C@@H](C)CO)C(=O)c2ccccc2-c2ccccc2CO[C@H]1CN(C)C(=O)c1cc(Cl)cc(Cl)c1	0	9	.	.	0	0	.	.
O=C(c1cccc(F)c1)N1C[C@@H]2[C@H](c3ccccc31)[C@H](CO)N2C(=O)C1CCCCC1	66*	-14	3	-2	0	0	-0.081[42 µM]	i
COc1ccc(C(=O)Nc2ccccc2N2CCOCC2)cc1S(=O)(=O)N1CCOCC1	21*	-1	2	-1	.	0	0.026	i
NS(=O)(=O)c1ccc(NC(=O)COC(=O)c2cn(-c3ccccc3)nc2-c2ccc(F)cc2)cc1	.	.	.	.	1	0	.	.
